# 697 NFkB inh = inhibitors of PMA/ionomycin-induced NF-kB reporter, 697 cells, primary screen, B-cell NF-kB inhibitor project, cell-based, luminescence, uHTS; inhibition, % at 4 µM; AID 435022, 2010; 697 B-cell NF-kB luciferase reporter, 16 h; actives 0.33% (n = 330,000); in the data active = inhibition above about 35%
# UPR XBP1 act = activators of adaptive XBP1 UPR arm, primary screen, cell-based, CHO-XBP1 luciferase reporter, luminescence, uHTS | IRE1-XBP1 UPR activation; percent of tunicamycin response, DMSO as zero | activation, % at 20 µM | actives 0.33% (n = 330,000);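 active = versus positive control, 20 µM dose yields 30% or more activation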;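 also: 100% = tunicamycin at 10 µg/mL and 0% = DMSO only wells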
#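 assay system = CHO-XBP1 luciferase reporter cells | amount = 1000 cells/well | buffer or medium = F12 plus 10% FBS | compound dosing = single point, 20 µM final compound, 1% DMSO | incubation = 16-18 h cell attachment at 37 °C, then 6 h compound exposure | detection = Steady-Glo luminescence read | controls = tunicamycin 10 µg/mL and vehicle-only wells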
# CHOP inhibitor = inhibitors of CHOP promoter induction, primary screen, cell-based, unfolded protein response, luciferase reporter. inhibition, % at 10 µM. AID 2732, 2010. CHO-K1 CHOP-promoter luciferase, tunicamycin-induced, 15-18 h. actives 3.8% (n = 220,000);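 active = compounds that reduced the stress-induced luciferase reporter signal by more than about 70% of percent inhibition, limit read from the data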;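 also: 0% = tunicamycin plus vehicle and 100% = wells without tunicamycin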
# Jurkat NFkB inh = inhibitors of induced NF-kB luciferase reporter, primary screen, TCR NF-kB activation inhibitor project, cell-based, luminescence, uHTS; Jurkat, PMA/ionomycin-induced NF-kB luciferase reporter; actives 0.53% (n = 330,000); inhibition, % at 4 µM; in the data active = inhibition above about 50%
# CHOP UPR activ = activators of apoptotic CHOP UPR arm, primary screen, cell-based, CHO-CHOP luciferase reporter, luminescence, uHTS; UPR activation; percent of tunicamycin response over DMSO baseline; activation, % at 10 µM; actives 0.34% (n = 330,000);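 active = at 10 µM dose, activation of 40% or more, normalized to positive control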;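 also: 100% = tunicamycin at 10 µg/mL and 0% = DMSO alone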
#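 Material: CHO-CHOP cells, stable luciferase reporter of PERK-eIF2a-CHOP signalling; quantity: 500 reporter cells seeded per well; buffer or medium: F12 medium containing 10% fetal bovine serum; compound: one dose, 10 µM in 0.5% DMSO; incubation: 6 h compound treatment, 37 °C; measured by: Steady-Glo luciferase luminescence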
# UPR CHOP confirm = activators of apoptotic CHOP UPR arm, confirmation, cell-based, CHO-CHOP luciferase reporter, single concentration | shares compounds with CHOP UPR activ | CHO-CHOP cells, CHOP-luciferase reporter luminescence; percent of tunicamycin response, DMSO as zero | activation, % at 10 µM | actives 64% (n = 1,000); in the data active = activation above about 33%;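 also: 0% = DMSO wells and 100% = tunicamycin 10 µg/mL wells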
# XBP1 UPR conf = IRE1-XBP1 UPR arm activators, confirmation, cell-based, CHO-XBP1 luciferase reporter, luminescence, single concentration; shares compounds with UPR XBP1 act; activation, % at 20 µM; actives 63% (n = 1,000); AID 485299, 2010;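 active = reporter signal at least 30% of the positive control's activation in two or more of four replicate wells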;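 also: plate controls were DMSO negative control for no effect and tunicamycin 10 µg/mL positive control for full effect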
# The depositor's hits bear a star; . = no result shown. The sample as a whole holds a higher share of hits than the screen did.
SMILES,697 NFkB inh,UPR XBP1 act,CHOP inhibitor,Jurkat NFkB inh,CHOP UPR activ,XBP1 UPR conf,others
CN1/C(=C\C(=O)c2cccs2)C(C)(C)c2ccccc21,1.1,-0.3,27.3,-20.8,2.7,.,
C[C@H](CO)N1C[C@H](C)[C@@H](CN(C)C(=O)Nc2ccc(C(F)(F)F)cc2)Oc2c(NC(=O)Nc3ccc(C(F)(F)F)cc3)cccc2C1=O,26.4,36.5*,.,8.8,7.4,28.1,
Nc1c(C(=O)Nc2ccc(Cl)c(C(=O)O)c2)sc2nc3c(cc12)CCCC3,15.8,-3.5,.,13.4,1.8,.,
COc1ccc(N(C)C(=O)c2oc(=O)c3ccccc3c2-c2ccc(C)cc2)c(OC)c1,11.8,-2.3,16.4,-6.1,0.5,.,
CN1C(=O)c2ccccc2N(C)C1c1cccc(O)c1 (centres undefined),-0.8,-1.3,.,2.2,-0.2,.,
COc1ccc(C(=O)CC(=O)c2ccc(F)cc2)cc1,-88.1,4.1,.,-73.0,3.8,.,
S=C(NCCCN1CCOCC1)N1CCN(c2nc(-c3ccccc3)cs2)CC1,16.3,-2.6,16.8,-3.3,-0.2,.,
Cc1ccc(/C=C/C2=NN(Cc3ccccc3)C(=O)CC2)cc1,16.7,-1.5,11.0,1.5,0.4,.,
COc1ccc(-c2cc(=O)oc3cc(OC(C)C(=O)NCCCn4ccnc4)ccc23)cc1 (centres undefined),1.2,-1.5,.,2.8,1.7,.,
CCOC(=O)/C(=C\c1ccccc1)C(=O)c1cc(C(C)=O)c(Nc2ccccc2)s1,-0.4,59.7*,.,20.2,139.4*,41.3*,UPR CHOP confirm=190.9*
O=C(C[C@@H]1C/C=C/CC[C@H](Cc2ccc(F)cc2)C(=O)OC[C@@H](Cc2ccccc2)NC1=O)N[C@H](CO)Cc1ccccc1,4.4,151.6*,.,-0.5,64.9*,46.8*,UPR CHOP confirm=11.7
COc1ccc(CCNCc2cc3ccc(C)cc3[nH]c2=O)cc1OC,-0.1,-1.5,.,11.8,1.6,.,
Cn1nnnc1Sc1ncnc2scc(-c3ccc(Br)cc3)c12,-79.4,99.6*,.,5.7,18.4,140.8*,
COc1ccc(NC(=O)c2sc3nc(N4CCOCC4)c4c(c3c2N)CC(C)(C)OC4)c(OC)c1,14.0,162.7*,.,22.8,40.1*,171.8*,UPR CHOP confirm=38.9*
CCC(=O)Nc1nnc(SCC(=O)c2ccc3c(c2)Cc2ccccc2-3)s1,-12.7,52.0*,33.4,6.8,-1.8,28.9*,
O=C(Cn1cnc2c(nnn2Cc2ccc(F)cc2)c1=O)Nc1ccccc1,11.6,0.3,12.7,9.5,0.5,.,
OCCNc1nc(Nc2ccccc2)nc2ccccc12,11.9,24.3,-6.7,-8.1,2.4,.,
CCCCN=C1SC(C(=O)Nc2sc3c(c2C(=O)OC)CCC3)C(N)=C1C(=O)N1CCOCC1 (centres undefined),12.9,166.4*,.,4.4,108.6*,15.8,UPR CHOP confirm=2.2
CCCCN(CC)S(=O)(=O)c1ccc(C(=O)N=c2sc3cc(NC(C)=O)ccc3n2C)cc1,-18.3,137.0*,47.3,4.0,23.4,106.3*,
CC1CCN(Cc2c(C(=O)N/N=C/c3ccc(C(C)(C)C)cc3)nnn2-c2nonc2N)CC1,-54.3,177.9*,.,-5.3,202.2*,117.2*,UPR CHOP confirm=49.9*
CC(C)(C)C(=O)Cn1ncc(Cl)c(Cl)c1=O,.,.,-68.0,.,.,.,
Cc1cc(C)c2c(c1)/C(=N/Nc1ccc(S(N)(=O)=O)cc1[N+](=O)[O-])CCC2,-21.4,76.4*,15.7,-3.4,16.3,49.8*,
O=C(c1cccc(Cl)c1)N1CCCc2ccccc21,9.9,1.0,.,9.1,-0.6,.,
CCc1nnc(NC(=O)CSc2nc(-c3ccccc3)cc(-c3ccc(OC)cc3)c2C#N)s1,3.6,58.2*,44.9,-4.6,93.1*,26.2,UPR CHOP confirm=104.7*
CC(=O)O[C@H]1[C@@H](O)[C@H](O)[C@H](Oc2c(O)c(C)c3c4c2[C@@H](C)CC[C@@H]4[C@@H](C)C[C@H]3C=C(C)C)O[C@H]1C,-12.1,46.8*,.,17.5,5.3,20.6,
SMILES,697 NFkB inh,UPR XBP1 act,CHOP inhibitor,Jurkat NFkB inh,CHOP UPR activ,XBP1 UPR conf,others
Cc1ccc(Cc2cnc(NC(=O)/C(C#N)=C/c3ccc(-c4ccc([N+](=O)[O-])cc4)o3)s2)cc1,-11.4,136.1*,-8.1,-0.8,123.1*,166.5*,UPR CHOP confirm=78.3*
Cc1sc2ncnc(N3CCC(C(=O)N(CC(C)C)c4nc5ccccc5s4)CC3)c2c1C,-2.5,-4.3,.,14.2,2.1,.,
Cc1ccc2c(CC(=O)NNC(=O)c3ccccc3O)coc2c1,-14.4,0.7,.,6.7,1.9,.,
COc1ccc(N2CCN(C(=O)c3cccc(S(=O)(=O)N4CCCc5ccccc54)c3)CC2)cc1,3.8,-1.8,.,-4.5,0.2,.,
COc1ccc(/C=C/C(=O)NC(=S)Nc2ccc(S(=O)(=O)Nc3cc(OC)ncn3)cc2)cc1,.,.,20.1,.,.,.,
Cc1cccn2c(=O)c3cc(C(=O)NC4CCCCCC4)sc3nc12,13.6,354.6*,.,-1.0,2.3,96.8*,
CC(=O)c1cccc(NC(=O)c2ccc3c(c2)CCCC3)c1,-57.3,-0.2,.,-104.5,6.3,.,
C=CCN=C1S/C(=C/c2cccc([N+](=O)[O-])c2)C(=O)N1CC=C,10.5,33.0*,-9.5,-3.0,8.9,47.3*,
Cc1ccc(-c2csc3nc4c5ccccc5c(NCCCN5CCOCC5)nn4c(=O)c23)cc1,16.5,6.6,11.2,3.8,3.1,.,
Cc1ccc(Cn2c(=N)n(CC(=O)c3ccc([N+](=O)[O-])cc3)c3ccccc32)cc1,-0.3,67.4*,9.3,30.0,15.3,18.2,
O=C(C[C@H]1C/C=C\CC[C@H](Cc2ccc(F)cc2)C(=O)OC[C@H]2CCCN2C1=O)NCCO,1.9,-1.4,.,-22.9,-0.9,.,
COC(=O)c1sc(NC(=O)c2cnccn2)c(C(=O)OC)c1C,-7.5,41.2*,.,-6.3,27.9,1.0,
CCc1ccc(-c2nc(SCC(=O)c3c(N)n(C4CC4)c(=O)[nH]c3=O)n[nH]2)cc1,0.0,0.9,.,-11.5,0.3,.,

# Screens as filed in PubChem.
